Data on 10 compounds can be found in ChEMBL document CHEMBL1144526, “Isoindolo[2,1-c]benzo[1,2,4]triazines: a new ring system with antiproliferative activity” (2007).

Common to all, as to assay type: functional
The subject of test [1] is MCF7. Briefly: Antiproliferative activity against human MCF7 cells at 100 uM after 48 hrs.
Another test relates to SF-268. Briefly: Antiproliferative activity against human SF268 cells at 100 uM after 48 hrs.
Another test has as its system NCI-H460. Briefly: Antiproliferative activity against human NCI-H460 cells at 100 uM after 48 hrs.
Another test relates to EKVX. Briefly: Growth inhibition of human EKVX cells. The procedure, abridged: (§1)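 NCI full human tumour cell panel covering leukemia, melanoma, lung, colon, renal, ovarian, breast, prostate and CNS subpanels. Five concentrations at 10-fold dilution were used: 10^-4, 10^-5, 10^-6, 10^-7 and 10^-8 M. GI50, the concentration giving 50% inhibition of net cell growth, was determined for each cell line.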

The subject of the next test is MOLT-4. Description: Growth inhibition of human MOLT4 cells. The procedure, abridged: as §1
Test [2] can be described thus: Growth inhibition of human NCI-50 cells. Conditions: NCI full human tumour cell panel. In short, it runs like this: as §1
Another test concerns NCI-H522. Briefly: Growth inhibition of human NCI-522 cells. The procedure, abridged:
as §1

The test system of the next test is SR. Description: Growth inhibition of human SR cells. In short, it runs like this: as §1
A further test has as its system COLO 205. Description: Growth inhibition of human COLO205 cells. The procedure, abridged: as §1
Another test deals with OVCAR-8. Briefly: Growth inhibition of human OVCAR8 cells. The procedure, abridged: as §1
A further test has as its system A549. Description: Growth inhibition of human A549 cells. In short, it runs like this: as §1
The test system of the next test is LOX IMVI. Description: Growth inhibition of human LOX IMVI cells. The procedure, abridged:
as §1

The subject of a further test is M14. Description: Growth inhibition of human M14 cells. The procedure, abridged:
as §1

In another test the test system is BT-549. Description: Growth inhibition of human BT549 cells. In short, it runs like this: as §1
Test [3] concerns MCF7. Description: Growth inhibition of human MCF7 cells. The procedure, abridged: as §1

Molecules are shown by their SMILES.

Regarding `Cc1cc2nnc3c4ccccc4c(C#N)n3c2cc1C`, the figures for the Activity in the test with MCF7 [1], in the test on SF-268 and with NCI-H460 were 76%, 76% and 48%, respectively.

With `Cc1cccc2nnc3c4ccccc4c(C#N)n3c12`, the Activity in the test with MCF7 [1] is given as 69%; in the test with SF-268, 88%; in the test on NCI-H460, 50%.

Take `N#Cc1c2ccccc2c2nnc3ccc(Cl)cc3n12`: the figures for the Activity with MCF7 [1], with SF-268 and in the test on NCI-H460 were 51%, 86% and 61%, respectively.

For the compound `N#Cc1c2ccccc2c2nnc3cc(Cl)ccc3n12`, the Activity with MCF7 [1] is 109%; in the test on SF-268, 114%; with NCI-H460, 109%.

For `COc1ccc2c(c1)nnc1c3ccccc3c(C#N)n21`, the Activity in the test with MCF7 [1] was 63%; in the test with SF-268, 104%; with NCI-H460, 86%.

On to `N#Cc1c2ccccc2c2nnc3ccc(C(F)(F)F)cc3n12`, for which the Activity is 83% in the test with MCF7 [1], 96% with SF-268 and 8% in the test with NCI-H460. Further, the GI50 was no more than 0.01 µM in the test on EKVX; 10.5 µM with MOLT-4; 34.7 µM in test [2]; 17 µM in the test with NCI-H522; 0.214 µM in the test with SR.

Turning to `Cc1cccc2c1nnc1c3ccccc3c(C#N)n21`, the Activity is listed as 72% in the test on MCF7 [1], 105% with SF-268 and 118% in the test on NCI-H460.

For the compound `N#Cc1c2ccccc2c2nnc3cc(Cl)c(Cl)cc3n12`, the Activity is 80% in the test on MCF7 [1], 68% with SF-268 and 17% with NCI-H460. Further, the GI50 in [2] is 49 µM.

For `N#Cc1c2ccccc2c2nnc3ccccc3n12`, the values for the Activity in the test with MCF7 [1], in the test with SF-268 and in the test with NCI-H460 were 26%, 95% and 21%, respectively. Besides, the GI50 was 9.33 µM in the test with COLO 205; 12.6 µM in the test with EKVX; 11.2 µM in the test on OVCAR-8; 13.5 µM in the test on A549; 6.46 µM in the test on LOX IMVI; 14.8 µM in the test with M14. Besides, the GI50 in [2] was 33.9 µM; with BT-549, 12 µM; in the test on MCF7 [3], 14.1 µM.

As to `N#Cc1c2ccccc2c2nnc3cc(C(F)(F)F)ccc3n12`, the Activity was determined as 65% with MCF7 [1], 82% in the test on SF-268 and 6% in the test with NCI-H460. The results for the GI50 (in test [2]; in the test on MCF7 [3]) were 53.7 µM and 10.7 µM, respectively.

Usually GI50 stands for the concentration giving 50% growth inhibition.
